By MIC is commonly meant the lowest concentration that inhibits growth of the organism.

Values after ≈ are worked out from the molar mass of the structure shown.

Holding throughout (assay type): functional
The test system of assay [1] is Burkholderia cenocepacia. Briefly: Antimicrobial activity against Burkholderia cenocepacia 212 expressing beta-lactamase PenB3. The method, boiled down:
(§1)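 MICs measured by broth microdilution and by Etest on clinical B. cenocepacia isolates grown for 18 h in Trypticase soy broth (30°C and 37°C). Susceptibility was read against CLSI guidelines.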

In assay [2] the test system is Burkholderia cenocepacia. Briefly: Antimicrobial activity against Burkholderia cenocepacia 07-34 expressing beta-lactamase PenB1. The method, boiled down: as §1
For assay [3], the system named is Escherichia coli. Briefly: Antimicrobial activity against Escherichia coli TOP10 harboring beta-lactamase PenB1. In short, it runs like this:
(§2)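 MICs by broth microdilution and Etest, interpreted per CLSI guidelines. Strains tested were host E. coli TOP10, and TOP10 carrying pBcSau13 (pBK-CMV vector, kanamycin-resistant) holding a Sau3AI fragment of B. cenocepacia 212 DNA that encodes PenB1.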

Assay [4] concerns Burkholderia cenocepacia. Briefly: Antimicrobial activity against Burkholderia cenocepacia 07-34 expressing beta-lactamase PenB1 in presence of 4 ug/ml beta-lactamase inhibitor clavulanic acid. The method, boiled down: (§3)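 Cultured in Trypticase soy broth at 30°C and 37°C for 18 h. MICs by broth microdilution and Etest, read against CLSI guidelines.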
Assay [5] deals with Burkholderia cenocepacia. Briefly: Antimicrobial activity against Burkholderia cenocepacia 212 expressing beta-lactamase PenB3 in presence of 4 ug/ml beta-lactamase inhibitor clavulanic acid. In short, it runs like this:
as §3

For assay [6], the system named is Burkholderia cenocepacia. Briefly: Antimicrobial activity against Burkholderia cenocepacia 09-54 expressing beta-lactamase PenB2 in presence of 4 ug/ml beta-lactamase inhibitor clavulanic acid. In short, it runs like this:
as §3

Assay [7] relates to Escherichia coli. The experiment in a line: Antimicrobial activity against Escherichia coli TOP10 in presence of 4 ug/ml beta-lactamase inhibitor clavulanic acid. In short, it runs like this: (§4)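 E. coli TOP10 host, either plain or carrying the pBK-CMV clone pBcSau13 with the B. cenocepacia 212 insert. MICs by broth microdilution and Etest, read against CLSI guidelines.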
In assay [8] the test system is Burkholderia cenocepacia. Briefly: Antimicrobial activity against Burkholderia cenocepacia 09-54 expressing beta-lactamase PenB2. In short, it runs like this: as §1
For assay [9], the system named is Burkholderia cenocepacia. Briefly: Antimicrobial activity against Burkholderia cenocepacia 5007902 expressing beta-lactamase PenB4. The method, boiled down: as §1
Assay [10] has as its system Burkholderia cenocepacia. Briefly: Antimicrobial activity against Burkholderia cenocepacia 5007902 expressing beta-lactamase PenB4 in presence of 4 ug/ml beta-lactamase inhibitor clavulanic acid. In short, it runs like this: as §3
In assay [11] the test system is Escherichia coli. The experiment in a line: Antimicrobial activity against Escherichia coli TOP10. In short, it runs like this: as §2
Assay [12] has as its system Escherichia coli. Briefly: Antimicrobial activity against Escherichia coli TOP10 harboring beta-lactamase PenB1 in presence of 4 ug/ml beta-lactamase inhibitor clavulanic acid. In short, it runs like this: as §4

Turning to `CC1(C)S[C@@H]2[C@H](NC(=O)[C@H](N)c3ccc(O)cc3)C(=O)N2[C@H]1C(=O)O` [AMOXICILLIN], the MIC in the assay on Burkholderia cenocepacia [1] was 512 µg/mL (≈ 1400 µM); in the assay on Burkholderia cenocepacia [2], 512 µg/mL (≈ 1400 µM); with Escherichia coli [3], 512 µg/mL (≈ 1400 µM); in the assay on Burkholderia cenocepacia [4], 512 µg/mL; in the assay with Burkholderia cenocepacia [5], 512 µg/mL; with Burkholderia cenocepacia [6] it was 512 µg/mL. The MIC in the assay on Escherichia coli [7] came out at 4 µg/mL; against Burkholderia cenocepacia [8] it was 512 µg/mL (≈ 1400 µM); in the assay on Burkholderia cenocepacia [9], 512 µg/mL (≈ 1400 µM); with Burkholderia cenocepacia [10], 512 µg/mL; in the assay with Escherichia coli [11], 4 µg/mL (≈ 10.9 µM); in the assay on Escherichia coli [12], 16 µg/mL.

Take `C[C@@H](O)[C@H]1C(=O)N2C(C(=O)O)=C(SCCNC=N)C[C@H]12` [IMIPENEM ANHYDROUS]: the minimal inhibitory concentration (MIC) against Burkholderia cenocepacia [1] was found to be 16 µg/mL (≈ 53.4 µM); against Burkholderia cenocepacia [2], 8 µg/mL (≈ 26.7 µM); against Escherichia coli [3], 0.5 µg/mL (≈ 1.67 µM); against Burkholderia cenocepacia [8], 16 µg/mL (≈ 53.4 µM); against Burkholderia cenocepacia [9], 8 µg/mL (≈ 26.7 µM).

Turning to `CC(C)(O/N=C(\C(=O)N[C@@H]1C(=O)N2C(C(=O)[O-])=C(C[n+]3ccccc3)CS[C@H]12)c1csc(N)n1)C(=O)O` [CEFTAZIDIME], the MIC against Burkholderia cenocepacia [1] stood at 16 µg/mL (≈ 29.3 µM); against Burkholderia cenocepacia [2], 4 µg/mL (≈ 7.32 µM); in the assay with Escherichia coli [3] it was 1 µg/mL (≈ 1.83 µM); against Burkholderia cenocepacia [8] it was 32 µg/mL (≈ 58.5 µM); against Burkholderia cenocepacia [9] it was 0.25 µg/mL (≈ 0.457 µM); against Escherichia coli [11], 0.5 µg/mL (≈ 0.915 µM).

Turning to `CO/N=C(\C(=O)N[C@@H]1C(=O)N2C(C(=O)[O-])=C(C[N+]3(C)CCCC3)CS[C@H]12)c1csc(N)n1`, the MIC in the assay on Burkholderia cenocepacia [1] turned out to be 64 µg/mL (≈ 133 µM); in the assay with Burkholderia cenocepacia [2], 32 µg/mL (≈ 66.6 µM); against Burkholderia cenocepacia [8], 64 µg/mL (≈ 133 µM); in the assay on Burkholderia cenocepacia [9], 1 µg/mL (≈ 2.08 µM).

With `CO[C@@]1(NC(=O)Cc2cccs2)C(=O)N2C(C(=O)O)=C(COC(N)=O)CS[C@@H]21` [CEFOXITIN], the MIC with Burkholderia cenocepacia [1] was 512 µg/mL (≈ 1200 µM); in the assay with Burkholderia cenocepacia [2] it was 512 µg/mL (≈ 1200 µM); in the assay on Escherichia coli [3], 8 µg/mL (≈ 18.7 µM); against Burkholderia cenocepacia [8] it was 512 µg/mL (≈ 1200 µM); in the assay with Burkholderia cenocepacia [9] it was 512 µg/mL (≈ 1200 µM); in the assay with Escherichia coli [11] it was 8 µg/mL (≈ 18.7 µM).

(Values after ChEMBL document CHEMBL1629643, “Naturally occurring Class A ss-lactamases from the Burkholderia cepacia complex” (Antimicrob Agents Chemother, 2009).)
